Assay results from ChEMBL document CHEMBL1135512 (J Med Chem, 2002).

How the values were obtained:
Plasmodium falciparum [1] = experiment: In vitro inhibitory activity against multidrug-resistant Plasmodium falciparum W2 Indochina; assay type: functional, organism-based
How it was run: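 Clone W2 (Indochina), sorbitol-synchronized, was grown in RPMI 1640 with 10% human serum, 25 mM HEPES and 25 mM NaHCO3, at final parasitemia 0.5% and hematocrit 1.5%. The drug was present for 48 h at 37 °C under 10% O2/6% CO2/84% N2. Growth was read as 3H-hypoxanthine uptake (1 μCi/well). IC50 came from nonlinear regression of log-dose/response as the geometric mean with 95% CI.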

Plasmodium falciparum [2] = experiment: Percent reversal against Plasmodium falciparum W2 at 1 uM DEEA; assay type: functional
[3] = Dissociation constant (pKa); assay type: physicochemical
[4] = Cytotoxicity against Chinese hamster ovary cells; assay type: cell-based, Cricetulus griseus
How it was run: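 Cells were then exposed to graded drug concentrations for 48 h at 37 °C, 5% CO2. MTT (1 mg/mL in PBS) was added for 3 h, and formazan was dissolved in DMSO and read at 570/630 nm. IC50 came from nonlinear regression versus drug-free wells.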

[5] = Partition coefficient (logP); assay type: physicochemical; details: octanol/water
[6] = In vitro hemolytic concentration on uninfected erythrocytes.; assay type: functional, Homo sapiens
How it was run: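 Washed A+ human erythrocytes were held at 1.5% hematocrit in RPMI 1640 with 10% human serum, 25 mM HEPES and 25 mM NaHCO3. Drug (2 mM to 1 μM final, triplicate) was added for 42 h at 37 °C under 10% O2/6% CO2. Released hemoglobin in supernatant was measured with TMB/H2O2 at 455 nm. HC50 is relative to 5% saponin lysis, by nonlinear regression.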

Plasmodium falciparum [7] = experiment: Accumulation coefficient of chloroquine at 1 um-10 uM of DEEA against Plasmodium falciparum W2;Range is from 14-15; assay type: functional
How it was run: (§1)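 W2 infected erythrocytes were suspended in RPMI 1640 with 25 mM HEPES and 25 mM NaHCO3 (2% parasitemia, 2% hematocrit). They were mixed over silicone oil with buffer holding [3H]CQ (26 Ci/mmol) plus DEEA at 1 or 10 μM. Incubation was 1 h at 37 °C under 10% O2/6% CO2/84% N2, followed by 1 min centrifugation. Ratio = parasite [3H]CQ (infected minus uninfected cells) / same-volume buffer.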

[8] = Partition coefficient (logD7.0); assay type: physicochemical; details: octanol/water, pH 7
Plasmodium falciparum [9] = experiment: Accumulation coefficient of chloroquine at 1 uM-10 uM of DEEA against Plasmodium falciparum W2; Range is from 14-56; assay type: functional; how it was run: as §1
Plasmodium falciparum [10] = experiment: Concentration required to reduce chloroquine IC50 by 50%; assay type: functional, organism-based
How it was run: (§2)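 Synergy isotopic microtest on sorbitol-synchronized W2 (Indochina) and 3D7 in RPMI 1640 with 10% human serum, HEPES/NaHCO3, parasitemia 0.5%, hematocrit 1.5%. CQ was combined with subinhibitory fixed DEEA concentrations, and 3H-hypoxanthine was added for 48 h at 37 °C under 10% O2/6% CO2/84% N2. Reversal IC50 is the DEEA concentration halving CQ IC50, found by nonlinear regression of log-dose/IC50.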

Plasmodium falciparum [11] = experiment: Accumulation coefficient of chloroquine at 1 uM -10 uM of DEEA against Plasmodium falciparum W2; Range is from 15-101; assay type: functional; how it was run: as §1
Plasmodium falciparum [12] = experiment: Accumulation coefficient of chloroquine at 1 uM-10 uM of DEEA against Plasmodium falciparum W2; Range is from 16-71; assay type: functional; how it was run: as §1
Plasmodium falciparum [13] = experiment: Accumulation coefficient of chloroquine at 1 uM-10 uM of DEEA against Plasmodium falciparum W2; Range is from 19-23; assay type: functional; how it was run: as §1
Plasmodium falciparum [14] = experiment: Accumulation coefficient of chloroquine at 1 uM-10 uM of DEEA against Plasmodium falciparum W2; Range is from 50-66; assay type: functional; how it was run: as §1
Plasmodium falciparum [15] = experiment: Accumulation coefficient of chloroquine at 1 uM-10 uM of DEEA against Plasmodium falciparum W2;Range is from 16-25; assay type: functional; how it was run: as §1
Plasmodium falciparum [16] = experiment: Concentration required to reduce chloroquine IC50 by 50%; Antagonist; assay type: functional, organism-based; how it was run: as §2
Plasmodium falciparum [17] = experiment: Accumulation coefficient of chloroquine at 1 uM-10 uM of DEEA against Plasmodium falciparum W2; Range is from 23-30; assay type: functional
Plasmodium falciparum [18] = experiment: Accumulation coefficient of chloroquine at 1 uM-10 uM of DEEA against Plasmodium falciparum W2; assay type: functional; how it was run: as §1
Plasmodium falciparum [19] = experiment: Percent reversal against Plasmodium falciparum W2 at 1 uM DEEA
Plasmodium falciparum [20] = experiment: Accumulation coefficient of chloroquine at 1 uM-10 uM of DEEA against Plasmodium falciparum W2; Range is from 61-242; assay type: functional; how it was run: as §1
Plasmodium falciparum [21] = experiment: Accumulation coefficient of chloroquine at 1 uM-10 uM of DEEA against Plasmodium falciparum W2; Range is from 62-63; assay type: functional
Plasmodium falciparum [22] = experiment: Accumulation coefficient of chloroquine at 1 uM-10 uM of DEEA against Plasmodium falciparum W2; Range is from 22-29; assay type: functional; how it was run: as §1
[23] = pKa of the compound; assay type: physicochemical
Plasmodium falciparum [24] = experiment: Accumulation coefficient of chloroquine at 1 uM-10 uM of DEEA against Plasmodium falciparum W2; Range is from 50-159; assay type: functional; how it was run: as §1
Plasmodium falciparum [25] = experiment: Accumulation coefficient of chloroquine at 1 uM-10 uM of DEEA against Plasmodium falciparum W2; Range is from 18-16; assay type: functional
Plasmodium falciparum [26] = experiment: Accumulation coefficient of chloroquine at 1 uM-10 uM of DEEA against Plasmodium falciparum W2;Range is from 30-23; assay type: functional; how it was run: as §1
Plasmodium falciparum [27] = experiment: Accumulation coefficient of chloroquine at 1 uM-10 uM of DEEA against Plasmodium falciparum W2;Range is from 30-32; assay type: functional; how it was run: as §1
Plasmodium falciparum [28] = experiment: Accumulation coefficient of chloroquine at 1 uM-10 um of DEEA against Plasmodium falciparum W2;Range is from 112-298; assay type: functional; how it was run: as §1
Plasmodium falciparum [29] = experiment: Accumulation coefficient of chloroquine at 1 uM-10 uMof DEEA against Plasmodium falciparum W2; assay type: functional; how it was run: as §1
Plasmodium falciparum [30] = experiment: Accumulation coefficient of chloroquine at 1 uM-10 uM of DEEA against Plasmodium falciparum 3D7; assay type: functional

Compound | IC50 (Plasmodium falciparum [1]; Plasmodium falciparum) [µM] | Reversal (Plasmodium falciparum [2]) [%] | pKa [3] | Cytotoxicity [4] [µM] | logP ([5]; read-out: logP) | HC50 [6] [µM] | logD ([8]; read-out: logD) | IC50 (Plasmodium falciparum [10]; Plasmodium falciparum) [µM] | also measured
CC1C2c3ccccc3C(c3ccccc32)C1C(=O)Nc1ccccn1 (centres undefined) | 302 | 0 | 5.27 | 205 | 4.17 | 1827 | 4.16 | – | Accumulation coefficient (Plasmodium falciparum [7]): 15
CN(C)CC1C2c3ccccc3C(c3ccccc32)C1CO (centres undefined) | 36 | 66 | 8.86 | > 2000 | 2.82 | >2000 | 0.96 | 0.6 | Accumulation coefficient (Plasmodium falciparum [9]): 56
CC1C2c3ccccc3C(c3ccccc32)C1C(=O)Nc1ccncc1 (centres undefined) | 833 | 21 | 5.27 | > 500 | 3.85 | >2000 | 3.85 | 1490 | Accumulation coefficient (Plasmodium falciparum [11]): 101
CN(C)CCNC1CC2c3ccccc3C1c1ccccc12 (centres undefined) | 8 | 63 | 9.48 | 695 | 3.17 | 644 | -1.5 | 0.8 | Accumulation coefficient (Plasmodium falciparum [12]): 71
CC1C2c3ccccc3C(c3ccccc32)C1C(=O)/N=C/N(C)C (centres undefined) | 51 | 0 | – | > 2000 | 3.26 | >2000 | 3.26 | 40 | Accumulation coefficient (Plasmodium falciparum [13]): 23
CN(C)CC1C2c3ccccc3C(c3ccccc32)C1COC(=O)N(C)C (centres undefined) | 21 | 25 | 8.99 | 758 | 2.99 | 1563 | 1 | 1.6 | Accumulation coefficient (Plasmodium falciparum [14]): 66
CN(C)C=NC(=O)C1C2c3ccccc3C(c3ccccc32)C1C(=O)N=CN(C)C (centres undefined) | 33 | 0 | – | 820 | 1.6 | >2000 | 1.6 | 30 | Accumulation coefficient (Plasmodium falciparum [15]): 25
COC(=O)C1C2c3ccccc3C(c3ccccc32)C1C(=O)N(C)C (centres undefined) | 32 | 0 | -1.65 | > 2000 | 2.47 | >2000 | 2.47 | – | IC50 (Plasmodium falciparum [16]): Antagonist; Accumulation coefficient (Plasmodium falciparum [17]): 30
CC1C2c3ccccc3C(c3ccccc32)C1C(N)=O (centres undefined) | 41 | – | -0.89 | > 2000 | 2.89 | >2000 | 2.89 | 20 | Accumulation coefficient (Plasmodium falciparum [18]): 22; Reversal (Plasmodium falciparum [19]): 0%
CN(C)CC1=C(CN(C)C)C2c3ccccc3C1c1ccccc12 | 2.5 | 55 | 8.66 | 920 | 3.34 | >2000 | 1.26 | 0.8 | Accumulation coefficient (Plasmodium falciparum [20]): 242
CCOC(=O)C1C2c3ccccc3C(c3ccccc32)C1N(C)C (centres undefined) | 34 | 0 | 7.48 | > 2000 | 3.6 | >2000 | 3 | 3.1 | Accumulation coefficient (Plasmodium falciparum [21]): 63
NC(=O)C1C2c3ccccc3C(c3ccccc32)C1C(N)=O (centres undefined) | 44 | 0 | -0.96 | > 2000 | 0.86 | >2000 | 0.86 | 50 | Accumulation coefficient (Plasmodium falciparum [22]): 29
NCC1C2c3ccccc3C(c3ccccc32)C1CN (centres undefined) | 8 | 7 | – | 465 | – | >2000 | – | 12.5 | pKa [23]: 10.1; logP [5]: 1.89; logD [8]: -3.27; Accumulation coefficient (Plasmodium falciparum [24]): 159
CN(C)C1C2c3ccccc3C(c3ccccc32)C1C(=O)O (centres undefined) | > 50 | 0 | 8.3 | > 2000 | 2.7 | >2000 | 0.1 | > 100 | Accumulation coefficient (Plasmodium falciparum [25]): 18
CN(C)C(=O)C1=C(C(=O)N(C)C)C2c3ccccc3C1c1ccccc12 | 36.5 | 0 | – | > 2000 | 2.15 | >2000 | 2.15 | > 50 | Accumulation coefficient (Plasmodium falciparum [26]): 30
CN(C)C(=O)C1C2c3ccccc3C(c3ccccc32)C1C(=O)N(C)C (stereo in doubt; 17) | – | 3 | -1.34 | 1558 | 1.7 | >2000 | 1.7 | 9 | IC50 (Plasmodium falciparum [1]): 12.4 µM; Accumulation coefficient (Plasmodium falciparum [27]): 32
CN(C)CC1C2c3ccccc3C(c3ccccc32)C1CN(C)C (stereo in doubt; 19) | – | 80 | – | > 2000 | – | – | – | – | IC50 (Plasmodium falciparum [1]): 4 µM; Accumulation coefficient (Plasmodium falciparum [28]): 298; IC50 (Plasmodium falciparum [10]): 0.4 µM
CCN(CC)CCCC(C)Nc1ccnc2cc(Cl)ccc12 (centres undefined) [CHLOROQUINE] | 0.9 | 0 | – | – | – | – | – | – | Accumulation coefficient (Plasmodium falciparum [29]): 18; Accumulation coefficient (Plasmodium falciparum [30]): 191
